Source: ChEMBL document CHEMBL2169776, “Antimicrobial activity of peptidomimetics against multidrug-resistant Escherichia coli: a comparative study of different backbones” (J Med Chem, 2012)
≈ marks a conversion by molar mass, not a printed value. Square brackets hold non-standard residues; d marks the D form. Peptide text beside a SMILES is read from it. Nphe = O=C(O)CNCc1ccccc1; Nlys = NCCCCNCC(=O)O

Key:
Staphylococcus aureus = assay: Antibacterial activity against methicillin-resistant Staphylococcus aureus isolate after 16 to 20 hrs by broth microdilution assay; format: functional
Escherichia coli [1] = assay: Antibacterial activity against multidrug resistant ESBL producing Escherichia coli isolate after 16 to 20 hrs by broth microdilution assay; format: functional
Klebsiella pneumoniae [2] = assay: Antibacterial activity against multidrug resistant KPC producing Klebsiella pneumoniae isolate after 16 to 20 hrs by broth microdilution assay; format: functional
[3] = Proteolytic stability of compound in presence of Pronase by reverse phase HPLC analysis; format: ADME
In short: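 Oligomer (2 mg/mL solution, 250 μL) incubated with Pronase (1.0 mg/mL solution, 50 μL) in 10 mM Tris pH 7.5 (1.2 mL); enzyme activity first confirmed on Nα-benzoyl arginine. Degradation followed by analytical reverse-phase HPLC (10−60% B) at 6, 12, 18 and 50 h; degradation product identified by HRMS.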

Escherichia coli [4] = assay: Antibacterial activity against multidrug resistant NDM-1 producing Escherichia coli isolate after 16 to 20 hrs by broth microdilution assay; format: functional
Escherichia coli [5] = assay: Antibacterial activity against Escherichia coli ATCC 25922 after 16 to 20 hrs by broth microdilution assay; format: functional
HeLa = assay: Cytotoxicity against human HeLa cells assessed as growth inhibition after 1 hr; format: cell-based
In short: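 HeLa cells seeded at 9000 per well, cultured 24 h; at 80−100% confluency washed with HBSS and exposed 1 h (37 °C, 50 rpm) to 2-fold serial dilutions in EMEM. After washing, MTS/PMS (240/2.4 μg/mL) in HBSS added for 1.5 h; formazan read at 492 nm. 0.2% SDS = 0%, EMEM alone = 100%. Test range 1−128 or 8−1024 μM; IC50 reported.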

[6] = Therapeutic index, ratio of HC10 for human erythrocyte cells to MIC for multidrug resistant bacterial strains; conditions: read-out: TI
In short: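 TI = hemolytic activity divided by median of MIC values. Hemolysis: washed fresh human RBCs (1% v/v in TBS, pH 7.2) with 2-fold oligomer dilutions (1–128 μM), 37 °C, 1 h; supernatant OD 405 nm; melittin 400 μg/mL = 100%, TBS = 0%. HA = concentration giving ≥10% lysis. MICs by broth microdilution, 35 °C, 16–20 h.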

Escherichia coli [7] = assay: Antibacterial activity against multidrug resistant Amp-C producing Escherichia coli isolate after 16 to 20 hrs by broth microdilution assay; format: functional
[8] = Hemolytic activity against human RBCs after 1 hr by spectrophotometry; format: ADME, cell-based; conditions: erythrocyte
In short: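 Freshly drawn human erythrocytes washed in TBS (pH 7.2, 10 mM Tris, 150 mM NaCl), 1% v/v suspension mixed with 2-fold serial dilutions (1−128 μM) in water; 1 h at 37 °C. After pelleting, supernatant diluted 1:1 with water and hemoglobin read at OD 405 nm. Melittin (400 μg/mL) = 100%, TBS = 0%. Value is the lowest concentration giving ≥10% lysis.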

Klebsiella pneumoniae [9] = assay: Antibacterial activity against multidrug resistant NDM-1 producing Klebsiella pneumoniae isolate after 16 to 20 hrs by broth microdilution assay; format: functional

Compound	MIC (Staphylococcus aureus) [µM]	MIC (Escherichia coli [1]) [µM]	MIC (Klebsiella pneumoniae [2]) [µM]	Stability [3]	MIC (Escherichia coli [4]) [µM]	MIC (Escherichia coli [5]) [µM]	IC50 (HeLa) [µM]	selectivity ratio [6]	MIC (Escherichia coli [7]) [µM]	HC10 [8] [µM]	MIC (Klebsiella pneumoniae [9]) [µM]
CC(=O)N(CCCCN)CC(=O)N(CC(=O)N(CCCCN)CC(=O)N(CC(=O)N(CCCCN)CC(=O)N(CC(=O)N(CCCCN)CC(=O)N(CC(=O)N(CCCCN)CC(=O)N(CC(=O)N(CCCCN)CC(=O)N(CC(=O)N(CCCCN)CC(=O)N(CC(=O)N(CCCCN)CC(=O)N(CC(N)=O)Cc1ccccc1)Cc1ccccc1)Cc1ccccc1)Cc1ccccc1)Cc1ccccc1)Cc1ccccc1)Cc1ccccc1)Cc1ccccc1 (Ac-[Nlys][Nphe][Nlys][Nphe][Nlys][Nphe][Nlys][Nphe][Nlys][Nphe][Nlys][Nphe][Nlys][Nphe][Nlys][Nphe]-NH2)	256 (≈ 579 µg/mL)	64 (≈ 145 µg/mL)	256 (≈ 579 µg/mL)	Stable	32 (≈ 72.4 µg/mL)	32 (≈ 72.4 µg/mL)	194	> 4	32 (≈ 72.4 µg/mL)	> 128	256 (≈ 579 µg/mL)
CC(=O)N(CCCCN)CCC(=O)N(CCC(=O)N(CCCCN)CCC(=O)N(CCC(=O)N(CCCCN)CCC(=O)N(CCC(=O)N(CCCCN)CCC(=O)N(CCC(=O)N(CCCCN)CCC(=O)N(CCC(=O)N(CCCCN)CCC(=O)N(CCC(=O)N(CCCCN)CCC(=O)N(CCC(=O)N(CCCCN)CCC(=O)N(CCC(N)=O)Cc1ccccc1)Cc1ccccc1)Cc1ccccc1)Cc1ccccc1)Cc1ccccc1)Cc1ccccc1)Cc1ccccc1)Cc1ccccc1	256 (≈ 636 µg/mL)	8 (≈ 19.9 µg/mL)	256 (≈ 636 µg/mL)	Stable	4 (≈ 9.95 µg/mL)	16 (≈ 39.8 µg/mL)	169	> 10	16 (≈ 39.8 µg/mL)	> 128	256 (≈ 636 µg/mL)
CO/N=C(\C(=O)N[C@@H]1C(=O)N2C(C(=O)O)=C(COC(C)=O)CS[C@H]12)c1csc(N)n1 [CEFOTAXIME]	34 (≈ 15.5 µg/mL)	> 134	> 134	–	> 134	< 0.1	–	–	2.1 (≈ 0.956 µg/mL)	–	> 134
CC(=O)N[C@@H](CCCCN)CC(=O)N[C@@H](Cc1ccccc1)C(=O)N[C@@H](CCCCN)CC(=O)N[C@@H](Cc1ccccc1)C(=O)N[C@@H](CCCCN)CC(=O)N[C@@H](Cc1ccccc1)C(=O)N[C@@H](CCCCN)CC(=O)N[C@@H](Cc1ccccc1)C(=O)N[C@@H](CCCCN)CC(=O)N[C@@H](Cc1ccccc1)C(=O)N[C@@H](CCCCN)CC(=O)N[C@@H](Cc1ccccc1)C(=O)N[C@@H](CCCCN)CC(=O)N[C@@H](Cc1ccccc1)C(=O)N[C@@H](CCCCN)CC(=O)N[C@@H](Cc1ccccc1)C(N)=O	256 (≈ 608 µg/mL)	8 (≈ 19 µg/mL)	128 (≈ 304 µg/mL)	Stable	4 (≈ 9.5 µg/mL)	8 (≈ 19 µg/mL)	133	8	16 (≈ 38 µg/mL)	64	256 (≈ 608 µg/mL)
CC(=O)N[C@@H](CCCCN)CC(=O)N[C@H](CC(=O)N[C@@H](CCCCN)CC(=O)N[C@H](CC(=O)N[C@@H](CCCCN)CC(=O)N[C@H](CC(=O)N[C@@H](CCCCN)CC(=O)N[C@H](CC(=O)N[C@@H](CCCCN)CC(=O)N[C@H](CC(=O)N[C@@H](CCCCN)CC(=O)N[C@H](CC(=O)N[C@@H](CCCCN)CC(=O)N[C@H](CC(=O)N[C@@H](CCCCN)CC(=O)N[C@H](CC(N)=O)Cc1ccccc1)Cc1ccccc1)Cc1ccccc1)Cc1ccccc1)Cc1ccccc1)Cc1ccccc1)Cc1ccccc1)Cc1ccccc1	16 (≈ 39.8 µg/mL)	32 (≈ 79.6 µg/mL)	32 (≈ 79.6 µg/mL)	Stable	32 (≈ 79.6 µg/mL)	16 (≈ 39.8 µg/mL)	31	4	32 (≈ 79.6 µg/mL)	128	32 (≈ 79.6 µg/mL)
CC(=O)N[C@H](CCCCN)C(=O)N[C@H](Cc1ccccc1)C(=O)N[C@H](CCCCN)C(=O)N[C@H](Cc1ccccc1)C(=O)N[C@H](CCCCN)C(=O)N[C@H](Cc1ccccc1)C(=O)N[C@H](CCCCN)C(=O)N[C@H](Cc1ccccc1)C(=O)N[C@H](CCCCN)C(=O)N[C@H](Cc1ccccc1)C(=O)N[C@H](CCCCN)C(=O)N[C@H](Cc1ccccc1)C(=O)N[C@H](CCCCN)C(=O)N[C@H](Cc1ccccc1)C(=O)N[C@H](CCCCN)C(=O)N[C@H](Cc1ccccc1)C(N)=O	16 (≈ 36.2 µg/mL)	256 (≈ 579 µg/mL)	256 (≈ 579 µg/mL)	Stable	128 (≈ 290 µg/mL)	128 (≈ 290 µg/mL)	18.1	< 0.008	256 (≈ 579 µg/mL)	< 1	256 (≈ 579 µg/mL)
CC(=O)N[C@@H](CCCCN)C(=O)N(CCC(=O)N[C@@H](CCCCN)C(=O)N(CCC(=O)N[C@@H](CCCCN)C(=O)N(CCC(=O)N[C@@H](CCCCN)C(=O)N(CCC(=O)N[C@@H](CCCCN)C(=O)N(CCC(=O)N[C@@H](CCCCN)C(=O)N(CCC(=O)N[C@@H](CCCCN)C(=O)N(CCC(=O)N[C@@H](CCCCN)C(=O)N(CCC(N)=O)Cc1ccccc1)Cc1ccccc1)Cc1ccccc1)Cc1ccccc1)Cc1ccccc1)Cc1ccccc1)Cc1ccccc1)Cc1ccccc1	> 256	4 (≈ 9.5 µg/mL)	128 (≈ 304 µg/mL)	Stable	4 (≈ 9.5 µg/mL)	8 (≈ 19 µg/mL)	25.9	> 21	8 (≈ 19 µg/mL)	> 128	256 (≈ 608 µg/mL)
GENTAMICIN	56	> 111	> 111	–	> 111	1.7	–	–	6.9	–	111
CC(=O)N[C@@H](CCCCN)C(=O)N(CC(=O)N[C@@H](CCCCN)C(=O)N(CC(=O)N[C@@H](CCCCN)C(=O)N(CC(=O)N[C@@H](CCCCN)C(=O)N(CC(=O)N[C@@H](CCCCN)C(=O)N(CC(=O)N[C@@H](CCCCN)C(=O)N(CC(=O)N[C@@H](CCCCN)C(=O)N(CC(=O)N[C@@H](CCCCN)C(=O)N(CC(N)=O)Cc1ccccc1)Cc1ccccc1)Cc1ccccc1)Cc1ccccc1)Cc1ccccc1)Cc1ccccc1)Cc1ccccc1)Cc1ccccc1 (Ac-K[Nphe]K[Nphe]K[Nphe]K[Nphe]K[Nphe]K[Nphe]K[Nphe]K[Nphe]-NH2)	256 (≈ 579 µg/mL)	8 (≈ 18.1 µg/mL)	128 (≈ 290 µg/mL)	Stable	2 (≈ 4.52 µg/mL)	4 (≈ 9.05 µg/mL)	101	> 21	8 (≈ 18.1 µg/mL)	> 128	128 (≈ 290 µg/mL)
CC(=O)N(CCCCN)CC(=O)N[C@@H](Cc1ccccc1)C(=O)N(CCCCN)CC(=O)N[C@@H](Cc1ccccc1)C(=O)N(CCCCN)CC(=O)N[C@@H](Cc1ccccc1)C(=O)N(CCCCN)CC(=O)N[C@@H](Cc1ccccc1)C(=O)N(CCCCN)CC(=O)N[C@@H](Cc1ccccc1)C(=O)N(CCCCN)CC(=O)N[C@@H](Cc1ccccc1)C(=O)N(CCCCN)CC(=O)N[C@@H](Cc1ccccc1)C(=O)N(CCCCN)CC(=O)N[C@@H](Cc1ccccc1)C(N)=O (Ac-[Nlys]F[Nlys]F[Nlys]F[Nlys]F[Nlys]F[Nlys]F[Nlys]F[Nlys]F-NH2)	> 256	16 (≈ 36.2 µg/mL)	256 (≈ 579 µg/mL)	–	32 (≈ 72.4 µg/mL)	16 (≈ 36.2 µg/mL)	267	> 5	32 (≈ 72.4 µg/mL)	> 128	256 (≈ 579 µg/mL)
CC(=O)N[C@@H](CCCCN)C(=O)N[C@@H](Cc1ccccc1)C(=O)N[C@@H](CCCCN)C(=O)N[C@@H](Cc1ccccc1)C(=O)N[C@@H](CCCCN)C(=O)N[C@@H](Cc1ccccc1)C(=O)N[C@@H](CCCCN)C(=O)N[C@@H](Cc1ccccc1)C(=O)N[C@@H](CCCCN)C(=O)N[C@@H](Cc1ccccc1)C(=O)N[C@@H](CCCCN)C(=O)N[C@@H](Cc1ccccc1)C(=O)N[C@@H](CCCCN)C(=O)N[C@@H](Cc1ccccc1)C(=O)N[C@@H](CCCCN)C(=O)N[C@@H](Cc1ccccc1)C(N)=O	16 (≈ 36.2 µg/mL)	> 256	> 256	Unstable	128 (≈ 290 µg/mL)	> 256	19.6	< 0.004	> 256	< 1	> 256
O=C(O)c1cn(C2CC2)c2cc(N3CCNCC3)c(F)cc2c1=O [CIPROFLOXACIN]	19 (≈ 6.3 µg/mL)	–	–	–	–	< 0.1	–	–	–	–	–
